In ChEMBL document CHEMBL1154040, “Synthesis and evaluation of novel F-18 labeled fluoroarylvaline derivatives: potential PET imaging agents for tumor detection” (Bioorg Med Chem Lett, 2009):

Key:
[1] = Biodistribution in S180 tumor present in KM mouse assessed per gram of tissue at 240 to 370 kBq, iv after 120 mins; assay type: ADME, organism-based, Neoplasm; details: in vivo, 2 h
[2] = Ratio of drug level in S180 tumor to brain KM mouse at 240 to 370 kBq, iv after 120 mins; assay type: ADME, organism-based; details: in vivo, 2 h
[3] = system: Brain; assay: Biodistribution in S180 tumor-bearing KM mouse brain assessed per gram of tissue at 240 to 370 kBq, iv after 60 mins; assay type: ADME, organism-based; details: in vivo, 1 h
[4] = Ratio of drug level in S180 tumor to muscleKM mouse at 240 to 370 kBq, iv after 5 mins; assay type: ADME, organism-based, KM; details: in vivo
[5] = system: Liver; assay: Biodistribution in S180 tumor-bearing KM mouse liver assessed per gram of tissue at 240 to 370 kBq, iv after 60 mins; assay type: ADME, organism-based; details: in vivo, 1 h
[6] = system: Femur; assay: Biodistribution in S180 tumor-bearing KM mouse femur assessed per gram of tissue at 240 to 370 kBq, iv after 30 mins; assay type: ADME, organism-based; details: in vivo, 0.5 h
Summary of the method: (§1)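 Female KM mice (20 ± 2 g) were used 14–18 days after inoculation of 5 × 10^6 S 180 tumor cells. The ¹⁸F tracer in saline was injected into the tail vein of awake mice. Mice were killed at 5, 15, 30, 60 or 120 min, and the femur was removed, weighed and gamma-counted. Results are background-corrected %ID/g, mean ± SD, n = 4.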

[7] = system: Lung; assay: Biodistribution in S180 tumor-bearing KM mouse lung assessed per gram of tissue at 240 to 370 kBq, iv after 30 mins; assay type: ADME, organism-based; details: in vivo, 0.5 h
[8] = system: Liver; assay: Biodistribution in S180 tumor-bearing KM mouse liver assessed per gram of tissue at 240 to 370 kBq, iv after 30 mins; assay type: ADME, organism-based; details: in vivo, 0.5 h
[9] = Ratio of drug level in S180 tumor to blood in KM mouse at 240 to 370 kBq, iv after 30mins; assay type: ADME, organism-based; details: tumour, 0.5 h
[10] = Ratio of drug level in S180 tumor to brain KM mouse at 240 to 370 kBq, iv after 60 mins; assay type: ADME, organism-based; details: in vivo, 1 h
[11] = system: Blood; assay: Biodistribution in S180 tumor-bearing KM mouse blood assessed per gram of tissue weight at 240 to 370 kBq, iv after 30 mins; assay type: ADME, organism-based; details: in vivo, 0.5 h
[12] = system: Muscle tissue; assay: Biodistribution in S180 tumor-bearing KM mouse muscle assessed per gram of tissue at 240 to 370 kBq, iv after 15 mins; assay type: ADME, organism-based; details: in vivo, 0.25 h
[13] = system: Blood; assay: Biodistribution in S180 tumor-bearing KM mouse blood assessed per gram of tissue weight at 240 to 370 kBq, iv after 5 mins; assay type: ADME, organism-based; details: in vivo
[14] = system: Muscle tissue; assay: Biodistribution in S180 tumor-bearing KM mouse muscle assessed per gram of tissue at 240 to 370 kBq, iv after 30 mins; assay type: ADME, organism-based; details: in vivo, 0.5 h
[15] = system: Femur; assay: Biodistribution in S180 tumor-bearing KM mouse femur assessed per gram of tissue at 240 to 370 kBq, iv after 60 mins; assay type: ADME, organism-based; details: in vivo, 1 h; summary of the method: as §1
[16] = system: Femur; assay: Biodistribution in S180 tumor-bearing KM mouse femur assessed per gram of tissue at 240 to 370 kBq, iv after 120 mins; assay type: ADME, organism-based; details: in vivo, 2 h; summary of the method: as §1
[17] = system: Muscle tissue; assay: Biodistribution in S180 tumor-bearing KM mouse muscle assessed per gram of tissue at 240 to 370 kBq, iv after 5 mins; assay type: ADME, organism-based; details: in vivo
[18] = system: Blood; assay: Stability in tumor bearing KM mouse blood after 30 mins at 4 MBq, iv; assay type: ADME, tissue-based; details: 0.5 h
Summary of the method: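 Blood from tumor-bearing mice was collected after tracer injection and centrifuged at once for 5 min at 13,200 rpm. Supernatants from both centrifugation steps were combined, loaded onto a C18 Sep-Pak cartridge, washed with 2 ml water, then eluted.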

[19] = Ratio of drug level in S180 tumor to blood in KM mouse at 240 to 370 kBq, iv after 60 mins; assay type: ADME, organism-based; details: tumour, 1 h
[20] = system: Kidney; assay: Biodistribution in S180 tumor-bearing KM mouse kidney assessed per gram of tissue at 240 to 370 kBq, iv after 5 mins; assay type: ADME, organism-based; details: in vivo
[21] = system: Lung; assay: Biodistribution in S180 tumor-bearing KM mouse lung assessed per gram of tissue at 240 to 370 kBq, iv after 5 mins; assay type: ADME, organism-based; details: in vivo
[22] = system: Femur; assay: Biodistribution in S180 tumor-bearing KM mouse femur assessed per gram of tissue at 240 to 370 kBq, iv after 15 mins; assay type: ADME, organism-based; details: in vivo, 0.25 h; summary of the method: as §1
[23] = system: Femur; assay: Biodistribution in S180 tumor-bearing KM mouse femur assessed per gram of tissue at 240 to 370 kBq, iv after 5 mins; assay type: ADME, organism-based; details: in vivo; summary of the method: as §1

Drug uptake [1] [%ID] | tumor/brain ratio [2] | Drug uptake [3] [%ID] | tumor/muscle ratio [4] | Drug uptake [5] [%ID] | Drug uptake [6] [%ID] | Drug uptake [7] [%ID] | Drug uptake [8] [%ID] | tumor/blood ratio [9] | tumor/brain ratio [10] | Drug uptake [11] [%ID] | Drug uptake [12] [%ID] | Drug uptake [13] [%ID] | Drug uptake [14] [%ID] | Drug uptake [15] [%ID] | Drug uptake [16] [%ID] | Drug uptake [17] [%ID] | tumor/blood ratio [19] | Drug uptake [20] [%ID] | Drug uptake [21] [%ID] | SMILES | other results
0.08 | 6.9 | 0.03 | 1.38 | 0.77 | 3.38 | 1.38 | 1.59 | 2.32 | 9.99 | 0.24 | 0.47 | 2.43 | 0.21 | 2.47 | 2.15 | 0.99 | 1.83 | 11.9 | 5.04 | CC(C)[C@H](NC(=O)c1ccc([N+](=O)[O-])cc1[18F])C(=O)O | Stability [18]: Stable; Drug uptake [22]: 4.02 %ID; Drug uptake [23]: 3.61 %ID
0.31 | 2.61 | 0.17 | 1.94 | 0.27 | 2.11 | 1.31 | 3.66 | 2.91 | 5.61 | 0.68 | 1.39 | 3.09 | 0.82 | 2.09 | 2.01 | 1.43 | 3.44 | 17.9 | 5.49 | COC(=O)[C@@H](NC(=O)c1ccc([N+](=O)[O-])cc1[18F])C(C)C | Stability [18]: Stable; Drug uptake [22]: 2.23 %ID; Drug uptake [23]: 1.6 %ID
1.7 | 1.33 | 2.11 | 0.81 | 0.22 |  | 0.64 | 0.23 |  | 1.02 | 0.16 | 1.14 | 1.09 | 1.07 |  |  | 1.56 | 19.5 | 2.16 | 1.52 | OC[C@H]1O[C@@H](O)[C@H]([18F])[C@@H](O)[C@@H]1O [FLUDEOXYGLUCOSE-F18] | 
